Laboratory results taken from ChEMBL document CHEMBL1154198, “Chemical genetics of Plasmodium falciparum” (Nature, 2010).

How the values were obtained:
Plasmodium falciparum [1] = assay: ST_JUDE: Cytotoxicity against Plasmodium falciparum D10 transfected with yeast DHOD; assay type: functional, organism-based
[2] = ST_JUDE: Cytotoxicity using luciferase to measure ATP as an indicator of the viability of human Burkitt''s lymphoma lymphoblast cells (Raji); assay type: toxicity, cell-based
Plasmodium falciparum [3] = assay: ST_JUDE: Cytotoxicity against Plasmodium falciparum 3D7; assay type: functional, organism-based
Procedure, shortened: (§1)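 Asexual P. falciparum grown in human erythrocytes, exposed to compounds for 72 h, and growth read as the DNA quantity in treated versus control cultures. Dose-response run at 12 concentrations from 10 μM to 5 nM.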

Plasmodium falciparum [4] = assay: ST_JUDE: Cytotoxicity against Plasmodium falciparum K1; assay type: functional, organism-based; procedure, shortened: as §1
Plasmodium falciparum [5] = assay: ST_JUDE: Cytotoxicity against Plasmodium falciparum SB-A6; assay type: functional, organism-based
Plasmodium falciparum [6] = assay: ST_JUDE: Cytotoxicity against Plasmodium falciparum Dd2; assay type: functional, organism-based
Trypanosoma brucei = assay: ST_JUDE: Cytotoxicity using luciferase to measure ATP as an indicator of the viability of Trypanosoma brucei; assay type: functional, organism-based
Plasmodium falciparum [7] = assay: ST_JUDE: Cytotoxicity against Plasmodium falciparum V1/S; assay type: functional, organism-based
Toxoplasma gondii = assay: ST_JUDE: Growth inhibition of to Toxoplasma gondii, in human U-2OS cells, as measured by luciferase.; assay type: functional, organism-based; details: RH, U2OS
Procedure, shortened: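 T. gondii parasites engineered to express luciferase; drug sensitivity read by luminescence.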

Leishmania major = assay: ST_JUDE: Cytotoxicity using Alamar Blue to measure viability of Leishmania major; assay type: functional, organism-based
Procedure, shortened: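 L. major promastigotes; drug susceptibility read with Alamar Blue.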

Plasmodium falciparum [8] = assay: ST_JUDE: Plasmodium falciparum K1 EC50 (uM) as measured by SYBR green dye; assay type: functional, organism-based
[9] = ST_JUDE: Cytotoxicity using luciferase to measure ATP as an indicator of the viability of human foreskin fibroblast cells (BJ); assay type: toxicity, cell-based
[10] = ST_JUDE: Cytotoxicity using luciferase to measure ATP as an indicator of the viability of human epithelial embryonic kidney cells (HEK293); assay type: toxicity, cell-based
Plasmodium falciparum [11] = assay: ST_JUDE: Plasmodium falciparum 3D7 EC50 (uM) as measured by SYBR green dye; assay type: functional, organism-based
Plasmodium falciparum [12] = assay: ST_JUDE: Cytotoxicity against Plasmodium falciparum W2; assay type: functional, organism-based
[13] = ST_JUDE: Cytotoxicity using luciferase to measure ATP as an indicator of the viability of human epithelial hepatocellular carcinoma cells (HepG2); assay type: toxicity, cell-based

SMILES | EC50 (Plasmodium falciparum [1]) | EC50 [2] | EC50 (Plasmodium falciparum [3]) | EC50 (Plasmodium falciparum [4]) | EC50 (Plasmodium falciparum [5]) | EC50 (Plasmodium falciparum [6]) | EC50 (Trypanosoma brucei) | EC50 (Plasmodium falciparum [7]) | EC50 (Toxoplasma gondii) | EC50 (Leishmania major) | EC50 (Plasmodium falciparum [8]) | EC50 [9] | EC50 [10] | EC50 (Plasmodium falciparum [11]) | EC50 (Plasmodium falciparum [12]) | EC50 [13]
COc1ccc(NC(=O)C2c3ccccc3C(=O)N(CC(C)C)C2c2cccs2)cc1Cl (stereo not drawn) | 133 nM | > 40400 nM | 117 nM | 134 nM | 150 nM | 167 nM | 2630 nM | 244 nM | > 22100 nM | > 17300 nM | 139 nM | > 40400 nM | > 40400 nM | 119 nM | 555 nM | > 40400 nM
O=C(Nc1cccc(Cl)c1N1CCOCC1)C(Cl)(Cl)Cl | 3380 nM | > 30200 nM | 1540 nM | 1400 nM | 2790 nM | 2470 nM | > 29000 nM | 1080 nM | > 16600 nM | > 12900 nM | 2980 nM | > 30200 nM | > 30200 nM | 8600 nM | > 7760 nM | > 30200 nM
CSC(=S)N/N=C(\c1ccccc1)c1ccccn1 | 398 nM | 33.4 nM | 563 nM | 862 nM | 331 nM | 0.8 nM | 2210 nM | 404 nM | 1640 nM | > 18400 nM | 364 nM | > 42900 nM | > 42900 nM | 232 nM | > 11000 nM | > 42900 nM
Cc1ccc2c(c1)N(CCO)/C(=C/c1sc3ccccc3[n+]1C)S2 | 341 nM | 1780 nM | 250 nM | 330 nM | 468 nM | 197 nM | 5200 nM | 394 nM | > 9160 nM | > 7160 nM | 162 nM | > 16700 nM | > 16700 nM | 423 nM | 240 nM | > 16700 nM
CCN1CCN(Cc2c(O)ccc3c(=O)c(Oc4ccccc4C(C)C)c(C(F)(F)F)oc23)CC1 | 247 nM | > 23300 nM | 223 nM | 69.6 nM | 335 nM | 523 nM | > 22400 nM | 102 nM | > 12800 nM | > 9980 nM | 59.2 nM | > 23300 nM | > 23300 nM | 226 nM | 41.8 nM | > 23300 nM
CCCO/C(O)=C1\C(C)=NC2=C(C(=O)CC(c3ccc(OC)c(OC)c3)C2)C1c1cccc(Cl)c1 (stereo not drawn) | 330 nM | > 37700 nM | 732 nM | 426 nM | 199 nM | 1020 nM | 5150 nM | 518 nM | > 20700 nM | > 16200 nM | 188 nM | > 37700 nM | > 37700 nM | 536 nM | 586 nM | > 37700 nM
Cc1ccc(C(O)(CNCc2ccccc2)c2ccc(Br)cc2)cc1 (stereo not drawn) | 1730 nM | 35500 nM | 2100 nM | 1170 nM | 3450 nM | 1470 nM | 9550 nM | 1280 nM | > 26500 nM | > 20700 nM | 1110 nM | > 48300 nM | > 48300 nM | 2230 nM | 4370 nM | 20000 nM
COc1cc(OC)c(NC(=O)C2c3ccccc3C(=O)N(CC(C)C)C2c2cccs2)cc1Cl (stereo not drawn) | 71.9 nM | > 45100 nM | 47.3 nM | 93 nM | 83.1 nM | 54.8 nM | 7710 nM | 131 nM | > 24700 nM | > 19300 nM | 20.3 nM | > 45100 nM | > 45100 nM | 20.5 nM | 16 nM | > 45100 nM
C#CC[n+]1ccn2c(C)ccc2c1CC | > 12800 nM | 40700 nM | 1680 nM | 1420 nM | 2530 nM | 1540 nM | > 47700 nM | > 12800 nM | > 27300 nM | > 21300 nM | 1380 nM | > 49800 nM | > 49800 nM | > 15000 nM | 3440 nM | > 49800 nM
CCO/C(O)=C1\C(C)=NC2=C(C(=O)CC(c3ccc(OC)c(OC)c3)C2)C1c1cccc(Cl)c1 (stereo not drawn) | 531 nM | > 41900 nM | 831 nM | 487 nM | 335 nM | 1480 nM | 16700 nM | 902 nM | > 22900 nM | > 17900 nM | 226 nM | > 41900 nM | > 41900 nM | 716 nM | 1800 nM | > 41900 nM
CCOC(=O)C1(Cc2ccc(Cl)cc2)CCN(Cc2ccccc2O)CC1 | 559 nM | > 56900 nM | 2000 nM | 194 nM | 549 nM | 445 nM | 12300 nM | 327 nM | > 31200 nM | > 24400 nM | 106 nM | > 56900 nM | > 56900 nM | 457 nM | 548 nM | > 56900 nM
CC(C)CN1C(=O)c2ccccc2C(C(=O)Nc2ccc(F)c(Cl)c2)C1c1cccs1 (stereo not drawn) | 1310 nM | > 42300 nM | 378 nM | 421 nM | 1390 nM | 421 nM | 2620 nM | 1680 nM | > 23200 nM | > 18100 nM | 173 nM | > 42300 nM | > 42300 nM | 89.7 nM | 152 nM | 38100 nM
CCN1/C(=C/c2cccc[n+]2C)Sc2ccc(OC)cc21 | 1270 nM | 3160 nM | 603 nM | 784 nM | 1550 nM | 748 nM | 3730 nM | 1080 nM | > 14300 nM | 18.9 nM | 329 nM | > 26200 nM | > 26200 nM | 480 nM | > 6720 nM | > 26200 nM
